According to ChEMBL document CHEMBL1275451, “In vitro susceptibilities of invasive isolates of Candida species: rapid increase in rates of fluconazole susceptible-dose dependent Candida glabrata isolates” (2008):
Converted amounts (≈) assume the structure as drawn. *1 amine or outer side, *2 acyl side, *3 side chain or, on linkers, in order; H or OH if unused. Where a SMILES comes first, the peptide text is derived from it. Bridges are numbered along the chain shown (N, C = ends). [ ]: non-standard residue; d: D form. The star is where a group is joined. hTyr(3S-OH,4S-OH,3'-OSO3H) = N[C@H](C(=O)O)[C@H](O)[C@@H](O)c1ccc(O)c(OS(=O)(=O)O)c1; Orn(4R-OH,5R-OH) = O=C([C@H](C[C@@H](O)[C@@H](O)N[*:3])N[*:1])[*:2]; Pro(3S-OH,4S-Me) = C[C@H]1CN[C@H](C(=O)O)[C@H]1O; X1 = CCCCCOc1ccc(-c2cc(-c3ccc(C(=O)*)cc3)no2)cc1; Gln(3R-OH) = NC(=O)C[C@@H](O)[C@H](N)C(=O)O; Hyp = O=C(O)[C@@H]1C[C@@H](O)CN1

How the values were obtained:
Assay type in all cases: functional
Candida parapsilosis [1] = test: Antifungal activity against Candida parapsilosis after 48 hrs by CLSI method; details: Lodderomyces parapsilosis
How it was run: (§1)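 Broth microdilution MICs were run on invasive clinical Candida isolates under CLSI M27-A2, with incubation at 35°C for 48 h before reading. Control strains were C. parapsilosis ATCC 22019 and C. krusei ATCC 6258. MICs were interpreted under the same guideline to place isolates as susceptible, susceptible-dose dependent or resistant, reported as percentage of isolates per category, with MIC range, MIC50 and MIC90.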

Candida albicans [2] = test: Antifungal activity against Candida albicans assessed as resistant isolates after 48 hrs by CLSI method; how it was run: as §1
Nakaseomyces glabratus [3] = test: Antifungal activity against Candida glabrata after 48 hrs by CLSI method
Nakaseomyces glabratus [4] = test: Antifungal activity against Candida glabrata assessed as resistant isolates after 48 hrs by CLSI method; how it was run: as §1
Candida albicans [5] = test: Antifungal activity against Candida albicans assessed as susceptible isolates after 48 hrs by CLSI method; how it was run: as §1
Candida parapsilosis [6] = test: Antifungal activity against Candida parapsilosis assessed as susceptible isolates after 48 hrs by CLSI method; how it was run: as §1
Nakaseomyces glabratus [7] = test: Antifungal activity against Candida glabrata assessed as susceptible dose-dependent isolates after 48 hrs by CLSI method; how it was run: as §1
Candida parapsilosis [8] = test: Antifungal activity against Candida parapsilosis assessed as resistant isolates after 48 hrs by CLSI method; how it was run: as §1
Clavispora lusitaniae [9] = test: Antifungal activity against Candida lusitaniae assessed as susceptible isolates after 48 hrs by CLSI method; how it was run: as §1
Nakaseomyces glabratus [10] = test: Antifungal activity against Candida glabrata assessed as susceptible isolates after 48 hrs by CLSI method; how it was run: as §1
Pichia kudriavzevii [11] = test: Antifungal activity against Candida krusei assessed as resistant isolates after 48 hrs by CLSI method; how it was run: as §1
[12] = test system: Meyerozyma guilliermondii; test: Antifungal activity against Candida guilliermondii assessed as susceptible isolates after 48 hrs by CLSI method; how it was run: as §1
Candida tropicalis [13] = test: Antifungal activity against Candida tropicalis assessed as susceptible isolates after 48 hrs by CLSI method; how it was run: as §1
Pichia kudriavzevii [14] = test: Antifungal activity against Candida krusei after 48 hrs by CLSI method
How it was run: as §1, with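 “reading.” for “reading. Control strains were C. parapsilosis ATCC 22019 and C. krusei ATCC 6258.”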

[15] = test system: Meyerozyma guilliermondii; test: Antifungal activity against Candida guilliermondii assessed as susceptible dose-dependent isolates after 48 hrs by CLSI method; how it was run: as §1
Pichia kudriavzevii [16] = test: Antifungal activity against Candida krusei assessed as susceptible isolates after 48 hrs by CLSI method; how it was run: as §1
Clavispora lusitaniae [17] = test: Antifungal activity against Candida lusitaniae after 48 hrs by CLSI method
Candida tropicalis [18] = test: Antifungal activity against Candida tropicalis after 48 hrs by CLSI method; how it was run: as §1
Pichia kudriavzevii [19] = test: Antifungal activity against Candida krusei assessed as susceptible dose-dependent isolates after 48 hrs by CLSI method; how it was run: as §1
Candida tropicalis [20] = test: Antifungal activity against Candida tropicalis assessed as susceptible dose-dependent isolates after 48 hrs by CLSI method; how it was run: as §1
[21] = test system: Meyerozyma guilliermondii; test: Antifungal activity against Candida guilliermondii after 48 hrs by CLSI method
Candida albicans [22] = test: Antifungal activity against Candida albicans assessed as susceptible dose-dependent isolates after 48 hrs by CLSI method; how it was run: as §1
Candida parapsilosis [23] = test: Antifungal activity against Candida parapsilosis assessed as susceptible dose-dependent isolates after 48 hrs by CLSI method; how it was run: as §1
Clavispora lusitaniae [24] = test: Antifungal activity against Candida lusitaniae assessed as susceptible dose-dependent isolates after 48 hrs by CLSI method; how it was run: as §1
Candida tropicalis [25] = test: Antifungal activity against Candida tropicalis assessed as resistant isolates after 48 hrs by CLSI method; how it was run: as §1
Candida albicans [26] = test: Antifungal activity against Candida albicans after 48 hrs by CLSI method
Clavispora lusitaniae [27] = test: Antifungal activity against Candida lusitaniae assessed as resistant isolates after 48 hrs by CLSI method; how it was run: as §1
[28] = test system: Meyerozyma guilliermondii; test: Antifungal activity against Candida guilliermondii assessed as resistant isolates after 48 hrs by CLSI method; how it was run: as §1

| Compound | MIC50 (Candida parapsilosis [1]) [µg/mL] | MIC90 (Candida parapsilosis [1]) [µg/mL] | Activity (Candida albicans [2]) [%] | MIC50 (Nakaseomyces glabratus [3]) [µg/mL] | MIC90 (Nakaseomyces glabratus [3]) [µg/mL] | Activity (Nakaseomyces glabratus [4]) [%] | Activity (Candida albicans [5]) [%] | Activity (Candida parapsilosis [6]) [%] | Activity (Nakaseomyces glabratus [7]) [%] | MIC50 (Pichia kudriavzevii [14]) [µg/mL] | MIC90 (Pichia kudriavzevii [14]) [µg/mL] | MIC50 (Clavispora lusitaniae [17]) [µg/mL] | MIC90 (Clavispora lusitaniae [17]) [µg/mL] | MIC50 (Candida tropicalis [18]) [µg/mL] | MIC90 (Candida tropicalis [18]) [µg/mL] | MIC50 [21] [µg/mL] | MIC90 [21] [µg/mL] | MIC50 (Candida albicans [26]) [µg/mL] | MIC90 (Candida albicans [26]) [µg/mL] | MIC (Candida albicans [26]) [µg/mL] | other results |
| --- | --- | --- | --- | --- | --- | --- | --- | --- | --- | --- | --- | --- | --- | --- | --- | --- | --- | --- | --- | --- | --- |
| CCC(C)n1ncn(-c2ccc(N3CCN(c4ccc(OCC5COC(Cn6cncn6)(c6ccc(Cl)cc6Cl)O5)cc4)CC3)cc2)c1=O (stereo not drawn) [ITRACONAZOLE] | 0.06 (≈ 0.085 µM) | 0.25 (≈ 0.354 µM) | 0 | 1 (≈ 1.42 µM) | 1 (≈ 1.42 µM) | 63 | 98 | 78 | 37 | 0.5 (≈ 0.709 µM) | 0.5 (≈ 0.709 µM) | 0.06 (≈ 0.085 µM) | 0.06 (≈ 0.085 µM) | 0.12 (≈ 0.17 µM) | 0.25 (≈ 0.354 µM) | 0.5 (≈ 0.709 µM) | 0.5 (≈ 0.709 µM) | 0.03 (≈ 0.0425 µM) | 0.03 (≈ 0.0425 µM) |  | Activity (Candida parapsilosis [8]): 0%; Activity (Clavispora lusitaniae [9]): 100%; Activity (Nakaseomyces glabratus [10]): 0%; Activity (Pichia kudriavzevii [11]): 10%; Activity [12]: 6%; Activity (Candida tropicalis [13]): 65%; Activity [15]: 88%; Activity (Pichia kudriavzevii [16]): 0%; Activity (Pichia kudriavzevii [19]): 90%; Activity (Candida tropicalis [20]): 35%; Activity (Candida albicans [22]): 2%; Activity (Candida parapsilosis [23]): 22%; Activity (Clavispora lusitaniae [24]): 0%; Activity (Candida tropicalis [25]): 0% |
| CCCCCOc1ccc(-c2cc(-c3ccc(C(=O)N[C@H]4C[C@@H](O)[C@@H](O)NC(=O)[C@@H]5[C@@H](O)[C@@H](C)CN5C(=O)[C@H]([C@H](O)CC(N)=O)NC(=O)[C@H]([C@H](O)[C@@H](O)c5ccc(O)c(OS(=O)(=O)O)c5)NC(=O)[C@@H]5C[C@@H](O)CN5C(=O)[C@H]([C@@H](C)O)NC4=O)cc3)no2)cc1 [MICAFUNGIN] (X1-[Orn(4R-OH,5R-OH)]T[Hyp][hTyr(3S-OH,4S-OH,3'-OSO3H)][Gln(3R-OH)][Pro(3S-OH,4S-Me)]; lactam 1-C) | 2 (≈ 1.57 µM) | 2 (≈ 1.57 µM) |  | 0.06 (≈ 0.0472 µM) | 0.06 (≈ 0.0472 µM) |  |  |  |  | 0.25 (≈ 0.197 µM) | 0.5 (≈ 0.394 µM) | 0.25 (≈ 0.197 µM) | 0.25 (≈ 0.197 µM) | 0.06 (≈ 0.0472 µM) | 0.12 (≈ 0.0945 µM) | 1 (≈ 0.787 µM) | 1 (≈ 0.787 µM) | 0.007 (≈ 0.00551 µM) | 0.015 (≈ 0.0118 µM) | 0.007 (≈ 0.00551 µM) | MIC (Pichia kudriavzevii [14]): 0.25 µg/mL (≈ 0.197 µM); MIC (Candida tropicalis [18]): 0.06 µg/mL (≈ 0.0472 µM) |
| CC[C@@H]([C@H](C)O)n1ncn(-c2ccc(N3CCN(c4ccc(OC[C@@H]5CO[C@@](Cn6cncn6)(c6ccc(F)cc6F)C5)cc4)CC3)cc2)c1=O [POSACONAZOLE] | 0.03 (≈ 0.0428 µM) | 0.06 (≈ 0.0856 µM) |  | 0.5 (≈ 0.713 µM) | 0.5 (≈ 0.713 µM) |  |  |  |  | 0.25 (≈ 0.357 µM) | 0.25 (≈ 0.357 µM) | 0.03 (≈ 0.0428 µM) | 0.03 (≈ 0.0428 µM) | 0.06 (≈ 0.0856 µM) | 0.25 (≈ 0.357 µM) | 0.12 (≈ 0.171 µM) | 0.25 (≈ 0.357 µM) | 0.015 (≈ 0.0214 µM) | 0.03 (≈ 0.0428 µM) | 0.015 (≈ 0.0214 µM) | MIC (Candida parapsilosis [1]): 0.03 µg/mL (≈ 0.0428 µM) |
| C[C@@H](c1ncncc1F)[C@](O)(Cn1cncn1)c1ccc(F)cc1F [VORICONAZOLE] | 0.03 (≈ 0.0859 µM) | 0.06 (≈ 0.172 µM) | 0 | 0.5 (≈ 1.43 µM) | 1 (≈ 2.86 µM) | 4 | 100 | 100 | 2 | 0.5 (≈ 1.43 µM) | 0.5 (≈ 1.43 µM) | 0.015 (≈ 0.0429 µM) | 0.015 (≈ 0.0429 µM) | 0.12 (≈ 0.344 µM) | 0.12 (≈ 0.344 µM) | 0.06 (≈ 0.172 µM) | 0.12 (≈ 0.344 µM) | 0.015 (≈ 0.0429 µM) | 0.03 (≈ 0.0859 µM) | 0.015 (≈ 0.0429 µM) | Activity (Candida parapsilosis [8]): 0%; Activity (Clavispora lusitaniae [9]): 100%; Activity (Nakaseomyces glabratus [10]): 94%; Activity (Pichia kudriavzevii [11]): 3%; Activity [12]: 97%; Activity (Candida tropicalis [13]): 100%; Activity (Clavispora lusitaniae [27]): 0%; Activity [15]: 3%; Activity (Pichia kudriavzevii [16]): 95%; MIC (Clavispora lusitaniae [17]): 0.015 µg/mL (≈ 0.0429 µM); Activity (Pichia kudriavzevii [19]): 3%; Activity (Candida tropicalis [20]): 0%; Activity (Candida albicans [22]): 0%; Activity [28]: 0%; Activity (Candida parapsilosis [23]): 0%; Activity (Clavispora lusitaniae [24]): 0%; Activity (Candida tropicalis [25]): 0% |
